Activity calls are given as the source filed them. The rule behind the calls is not given here.
Assays:
Type in all cases: functional, organism-based
Escherichia coli [1] = experiment: Antimicrobial activity against ESBL producing Escherichia coli assessed as susceptible isolates by Etest
Outline: (§1)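 24 ESBL-producing E. coli strains acquired during travel, isolated from post-travel rectal swabs of Swedish travellers. Swabs were enriched in LB broth with cefotaxime 2.5 μg/ml, then plated on MacConkey agar with cefotaxime and ceftazidime discs, overnight at 35°C in room air. ESBL production was confirmed by disc-diffusion synergy test and CTX-M by PCR. Susceptibility was measured by Etest and interpreted per EUCAST guidelines.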

Escherichia coli [2] = experiment: Antimicrobial activity against ESBL producing Escherichia coli assessed as susceptible isolates by Etest in presence of beta-lactamase inhibitor Tazobactam; outline: as §1
Escherichia coli [3] = experiment: Antimicrobial activity against ESBL producing Escherichia coli assessed as resistant isolates by Etest; outline: as §1

Row | Compound | Activity (Escherichia coli [1]) | Activity (Escherichia coli [3]) | also measured
1 | C[C@@H](O)[C@H]1C(=O)N2C(C(=O)O)=C(SCCNC=N)C[C@H]12 | Active |  | 
2 | CCN1CCN(C(=O)N[C@@H](C(=O)N[C@@H]2C(=O)N3[C@@H]2SC(C)(C)[C@@H]3C(=O)O)c2ccccc2)C(=O)C1=O |  |  | Activity (Escherichia coli [2]): Active
3 | O=C1CN(/N=C/c2ccc([N+](=O)[O-])o2)C(=O)N1 | Active |  | 
4 | NC[C@H]1O[C@H](O[C@H]2[C@H](O)[C@@H](O[C@H]3O[C@H](CO)[C@@H](O)[C@H](N)[C@H]3O)[C@H](N)C[C@@H]2N)[C@H](N)C[C@@H]1O |  | inactive | 
5 | O=C(O)c1cn(C2CC2)c2cc(N3CCNCC3)c(F)cc2c1=O | Active |  | 
6 | C[C@@H](O)[C@H]1C(=O)N2C(C(=O)O)=C(S[C@@H]3CN[C@H](C(=O)N(C)C)C3)[C@H](C)[C@H]12 | Active |  | 
7 | GENTAMICIN |  | inactive | 
8 | CC1(C)S[C@@H]2[C@H](/N=C/N3CCCCCC3)C(=O)N2[C@H]1C(=O)O | Active |  | 
9 | C[C@@H](O)[C@H]1C(=O)N2C(C(=O)O)=C(S[C@@H]3CN[C@H](C(=O)Nc4cccc(C(=O)O)c4)C3)[C@H](C)[C@H]12 | Active |  | 
10 | C[C@@H]1O[C@@H]1P(=O)(O)O |  | inactive | 
